Laboratory results published in ChEMBL document CHEMBL4368943 (J Med Chem, 2019).

Key:
[1] = Binding affinity to His-TEV-tagged VHL (54 to 213 residues) (unknown origin)/Elongin B (1 to 118 residues)/Elongin C (1 to 96 residues) expressed in Escherichia coli BL21(DE3) by FP assay; parameters: species or system Homo sapiens
Summary of the method: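 Competitive FP. Tracer is a fluorescent VHL ligand (Kd 2.3 nM). VHL–ElonginB/C complex and tracer each at 5 nM final, preincubated. Compound in DMSO (5 µL into 95 µL) for 60 min at room temperature with shaking. Ex 485/em 530 nm. IC50 by nonlinear regression; Ki from probe KD and protein/probe concentrations. Duplicate, three independent experiments.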

[2] = molecular target: T1, von Hippel-Lindau disease tumor suppressor/Estrogen receptor/Cullin-2 (Homo sapiens, UniProt P03372+P40337+Q13617); assay: Protac activity against VHL/cullin2/ERalpha in human MCF7 cells assessed as ERalpha degradation by measuring ER protein/GADPH ratio at 1 nM after 4 hrs by Western blot analysis relative to control; format: cell-based
T1 sequence (P03372 whole entry, looked up): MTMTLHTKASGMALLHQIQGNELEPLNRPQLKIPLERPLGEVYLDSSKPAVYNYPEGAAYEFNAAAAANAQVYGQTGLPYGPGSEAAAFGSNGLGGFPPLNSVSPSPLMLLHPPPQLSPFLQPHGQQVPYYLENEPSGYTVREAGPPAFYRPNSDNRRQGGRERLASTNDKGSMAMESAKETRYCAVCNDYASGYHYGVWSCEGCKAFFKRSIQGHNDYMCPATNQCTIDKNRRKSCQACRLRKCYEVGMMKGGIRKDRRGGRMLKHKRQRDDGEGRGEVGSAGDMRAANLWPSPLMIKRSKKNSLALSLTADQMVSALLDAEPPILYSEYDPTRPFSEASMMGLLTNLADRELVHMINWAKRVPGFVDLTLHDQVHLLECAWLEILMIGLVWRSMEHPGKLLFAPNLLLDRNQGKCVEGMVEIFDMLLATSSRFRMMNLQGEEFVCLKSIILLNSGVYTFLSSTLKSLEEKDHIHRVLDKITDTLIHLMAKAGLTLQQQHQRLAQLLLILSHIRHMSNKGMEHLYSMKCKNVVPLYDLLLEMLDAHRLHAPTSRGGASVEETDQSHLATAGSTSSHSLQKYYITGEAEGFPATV
T1 sequence (P40337 whole entry, looked up): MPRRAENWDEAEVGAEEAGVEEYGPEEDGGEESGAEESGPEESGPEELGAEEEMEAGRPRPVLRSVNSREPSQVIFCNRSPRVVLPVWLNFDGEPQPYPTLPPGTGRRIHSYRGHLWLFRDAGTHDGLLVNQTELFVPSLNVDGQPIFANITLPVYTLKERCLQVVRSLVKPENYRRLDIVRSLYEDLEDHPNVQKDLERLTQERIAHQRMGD
T1 sequence (Q13617 whole entry, looked up): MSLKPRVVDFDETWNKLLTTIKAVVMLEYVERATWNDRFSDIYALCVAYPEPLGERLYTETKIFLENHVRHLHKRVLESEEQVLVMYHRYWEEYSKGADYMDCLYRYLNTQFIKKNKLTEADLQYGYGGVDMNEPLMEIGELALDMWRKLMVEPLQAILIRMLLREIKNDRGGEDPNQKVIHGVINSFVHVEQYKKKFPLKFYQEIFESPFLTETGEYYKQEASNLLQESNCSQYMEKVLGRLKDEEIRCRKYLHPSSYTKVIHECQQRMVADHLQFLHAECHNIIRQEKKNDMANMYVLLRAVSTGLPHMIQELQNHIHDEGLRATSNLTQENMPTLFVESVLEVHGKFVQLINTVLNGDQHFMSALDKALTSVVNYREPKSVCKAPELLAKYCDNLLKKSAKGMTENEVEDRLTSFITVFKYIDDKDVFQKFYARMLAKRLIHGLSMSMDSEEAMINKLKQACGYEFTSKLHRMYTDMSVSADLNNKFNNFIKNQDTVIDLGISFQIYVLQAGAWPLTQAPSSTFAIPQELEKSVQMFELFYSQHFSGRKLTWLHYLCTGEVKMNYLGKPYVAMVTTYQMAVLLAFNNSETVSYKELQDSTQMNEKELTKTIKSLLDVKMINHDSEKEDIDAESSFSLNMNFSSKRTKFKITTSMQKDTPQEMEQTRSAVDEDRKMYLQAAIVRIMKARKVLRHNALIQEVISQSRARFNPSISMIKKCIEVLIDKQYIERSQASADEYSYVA
Summary of the method: (§1)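 MCF-7 cells (DMEM, 10% FBS, passages 3−8) exposed 4 h. Lysed in RIPA with protease inhibitors; equal protein on 10% SDS-PAGE, PVDF, anti-ERα blot. Membranes stripped and reprobed for GAPDH. ERα/GAPDH ratio normalized to DMSO = 100; DC50 from densitometry of the dose series.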

[3] = molecular target: T1, von Hippel-Lindau disease tumor suppressor/Estrogen receptor/Cullin-2; assay: Protac activity against VHL/cullin2/ERalpha in human MCF7 cells assessed as ERalpha degradation by measuring ER protein/GADPH ratio at 10 nM after 4 hrs by Western blot analysis relative to control; format: cell-based; summary of the method: as §1
[4] = molecular target: T1, von Hippel-Lindau disease tumor suppressor/Estrogen receptor/Cullin-2; assay: Protac activity against VHL/cullin2/ERalpha in human MCF7 cells assessed as ERalpha degradation by measuring ER protein/GADPH ratio at 100 nM after 4 hrs by Western blot analysis relative to control; format: cell-based; summary of the method: as §1

Structure (SMILES) | IC50 [1] | Ratio [2] | Ratio [3] | Ratio [4]
CC(=O)N[C@H](C(=O)N1C[C@H](O)C[C@H]1C(=O)N[C@@H](C)c1ccc(-c2scnc2C)cc1)C(C)(C)C | 196 nM |  |  | 
C#Cc1ccc([C@H](C)NC(=O)[C@@H]2C[C@@H](O)CN2C(=O)[C@@H](NC(=O)CCCCCCCN(CC)CCOc2ccc(C(=O)c3c(-c4ccc(O)cc4)sc4cc(O)ccc34)cc2)C(C)(C)C)cc1 |  | 90 | 24 | 8
CCN(CCCCCCCC(=O)N[C@H](C(=O)N1C[C@H](O)C[C@H]1C(=O)N[C@@H](C)c1ccc(C2CC2)cc1)C(C)(C)C)CCOc1ccc(C(=O)c2c(-c3ccc(O)cc3)sc3cc(O)ccc23)cc1 |  | 130 | 75 | 70
CCN(CCOc1ccc(C(=O)c2c(-c3ccc(O)cc3)sc3cc(O)ccc23)cc1)CCN1CCN(CCCC(=O)N[C@H](C(=O)N2C[C@H](O)C[C@H]2C(=O)N[C@@H](C)c2ccc(-c3scnc3C)cc2)C(C)(C)C)CC1 |  | 208 | 50 | 24
CCN(CCCC#Cc1cnn(CCC(=O)N[C@H](C(=O)N2C[C@H](O)C[C@H]2C(=O)N[C@@H](C)c2ccc(-c3scnc3C)cc2)C(C)(C)C)c1)CCOc1ccc(C(=O)c2c(-c3ccc(O)cc3)sc3cc(O)ccc23)cc1 |  | 70 | 0.5 | 0.4
CCN(CCCCCCCC(=O)N[C@H](C(=O)N1C[C@H](O)C[C@H]1C(=O)N[C@@H](C)c1ccc(-c2scnc2C)cc1)C(C)(C)C)CCOc1ccc(Cn2c(-c3ccc(O)cc3)c(C)c3cc(O)ccc32)cc1 |  | 74 | 10 | 0.2
CCN(CCC#Cc1cnn(CC(=O)N[C@H](C(=O)N2C[C@H](O)C[C@H]2C(=O)N[C@@H](C)c2ccc(-c3scnc3C)cc2)C(C)(C)C)c1)CCOc1ccc(C(=O)c2c(-c3ccc(O)cc3)sc3cc(O)ccc23)cc1 |  | 139 | 45 | 24
CCN(CCOCCOCCC(=O)N[C@H](C(=O)N1C[C@H](O)C[C@H]1C(=O)N[C@@H](C)c1ccc(-c2scnc2C)cc1)C(C)(C)C)CCOc1ccc(C(=O)c2c(-c3ccc(O)cc3)sc3cc(O)ccc23)cc1 |  | 183 | 2.4 | 1.7
CCN(CCCCCCCC(=O)N[C@H](C(=O)N1C[C@H](O)C[C@H]1C(=O)N[C@@H](C)c1ccc(C(C)C)cc1)C(C)(C)C)CCOc1ccc(C(=O)c2c(-c3ccc(O)cc3)sc3cc(O)ccc23)cc1 |  | 138 | 109 | 78
CCN(CCOCCOCC(=O)N[C@H](C(=O)N1C[C@H](O)C[C@H]1C(=O)N[C@@H](C)c1ccc(-c2scnc2C)cc1)C(C)(C)C)CCOc1ccc(C(=O)c2c(-c3ccc(O)cc3)sc3cc(O)ccc23)cc1 |  | 94 | 0.4 | 0.4
CCN(CCCCCCCC(=O)N[C@H](C(=O)N1C[C@H](O)C[C@H]1C(=O)N[C@@H](C)c1ccc(-c2scnc2C)cc1)C(C)(C)C)CCOc1ccc([C@@H]2c3ccc(O)cc3CC[C@@H]2c2ccccc2)cc1 |  | 74 | 5 | 0.3
CCC(=C(c1ccc(O)cc1)c1ccc(OCCN(CC)CCCCCCCC(=O)N[C@H](C(=O)N2C[C@H](O)C[C@H]2C(=O)N[C@@H](C)c2ccc(-c3scnc3C)cc2)C(C)(C)C)cc1)c1ccccc1 |  | 55 | 24 | 0.6
CCN(CCCCc1cnn(CC(=O)N[C@H](C(=O)N2C[C@H](O)C[C@H]2C(=O)N[C@@H](C)c2ccc(-c3scnc3C)cc2)C(C)(C)C)c1)CCOc1ccc(C(=O)c2c(-c3ccc(O)cc3)sc3cc(O)ccc23)cc1 |  | 99 | 20 | 12
CCN(CCCCCCCC(=O)N[C@H](C(=O)N1C[C@H](O)C[C@H]1C(=O)N[C@@H](C)c1ccc(Cl)cc1)C(C)(C)C)CCOc1ccc(C(=O)c2c(-c3ccc(O)cc3)sc3cc(O)ccc23)cc1 |  | 99 | 87 | 79
CCN(CCCCCCCC(=O)N[C@H](C(=O)N1C[C@H](O)C[C@H]1C(=O)N[C@@H](C)c1ccc(C(C)(C)C)cc1)C(C)(C)C)CCOc1ccc(C(=O)c2c(-c3ccc(O)cc3)sc3cc(O)ccc23)cc1 |  | 136 | 112 | 80
CCC(=C(c1ccccc1)c1ccc(OCCN(CC)CCCCCCCC(=O)N[C@H](C(=O)N2C[C@H](O)C[C@H]2C(=O)N[C@@H](C)c2ccc(-c3scnc3C)cc2)C(C)(C)C)cc1)c1ccccc1 |  | 103 | 97 | 2.4
CCN(CCCCCCCC(=O)N[C@H](C(=O)N1C[C@H](O)C[C@H]1C(=O)N[C@@H](C)c1ccc(C#N)cc1)C(C)(C)C)CCOc1ccc(C(=O)c2c(-c3ccc(O)cc3)sc3cc(O)ccc23)cc1 |  | 110 | 86 | 80
CCN(CCOc1ccc(C(=O)c2c(-c3ccc(O)cc3)sc3cc(O)ccc23)cc1)CCC1CCN(CCCC(=O)N[C@H](C(=O)N2C[C@H](O)C[C@H]2C(=O)N[C@@H](C)c2ccc(-c3scnc3C)cc2)C(C)(C)C)CC1 |  | 227 | 91 | 98

Continued, values first:

IC50 [1] | Ratio [2] | Ratio [3] | Ratio [4] | Structure (SMILES)
 | 28 | 0.5 | 0.2 | Cc1ncsc1-c1ccc([C@H](C)NC(=O)[C@@H]2C[C@@H](O)CN2C(=O)[C@@H](NC(=O)CCCCCCCN(CCOc2ccc(C(=O)c3c(-c4ccc(O)cc4)sc4cc(O)ccc34)cc2)C(C)C)C(C)(C)C)cc1
 | 32 | 8 | 6 | CCN(CCCCCCC(=O)N[C@H](C(=O)N1C[C@H](O)C[C@H]1C(=O)N[C@@H](C)c1ccc(-c2scnc2C)cc1)C(C)(C)C)CCOc1ccc(C(=O)c2c(-c3ccc(O)cc3)sc3cc(O)ccc23)cc1
 | 27 | 153 | 46 | Cc1ncsc1-c1ccc([C@H](C)NC(=O)[C@@H]2C[C@@H](O)CN2C(=O)[C@@H](NC(=O)CCCCCCCN(C)CCOc2ccc(C(=O)c3c(-c4ccc(O)cc4)sc4cc(O)ccc34)cc2)C(C)(C)C)cc1
 | 15 | 4 | 0.1 | Cc1ncsc1-c1ccc([C@H](C)NC(=O)[C@@H]2C[C@@H](O)CN2C(=O)[C@@H](NC(=O)CCCCCCCN(CCOc2ccc(C(=O)c3c(-c4ccc(O)cc4)sc4cc(O)ccc34)cc2)C2CCC2)C(C)(C)C)cc1
 | 20 | 0.2 | 0.1 | Cc1ncsc1-c1ccc([C@H](C)NC(=O)[C@@H]2C[C@@H](O)CN2C(=O)[C@@H](NC(=O)CCCCCCCN(CCOc2ccc(C(=O)c3c(-c4ccc(O)cc4)sc4cc(O)ccc34)cc2)C2CC2)C(C)(C)C)cc1
 | 68 | 0.6 | 0.1 | Cc1ncsc1-c1ccc([C@H](C)NC(=O)[C@@H]2C[C@@H](O)CN2C(=O)[C@@H](NC(=O)CCCCCCCN(CCOc2ccc(C(=O)c3c(-c4ccc(O)cc4)sc4cc(O)ccc34)cc2)C2CCCCC2)C(C)(C)C)cc1
 | 26 | 66 | 12 | CCN(CCCCCC(=O)N[C@H](C(=O)N1C[C@H](O)C[C@H]1C(=O)N[C@@H](C)c1ccc(-c2scnc2C)cc1)C(C)(C)C)CCOc1ccc(C(=O)c2c(-c3ccc(O)cc3)sc3cc(O)ccc23)cc1
 | 23 | 7 | 3 | CCN(CCCCCCCCC(=O)N[C@H](C(=O)N1C[C@H](O)C[C@H]1C(=O)N[C@@H](C)c1ccc(-c2scnc2C)cc1)C(C)(C)C)CCOc1ccc(C(=O)c2c(-c3ccc(O)cc3)sc3cc(O)ccc23)cc1
 | 21 | 0.2 | 0 | Cc1ncsc1-c1ccc([C@H](C)NC(=O)[C@@H]2C[C@@H](O)CN2C(=O)[C@@H](NC(=O)CCCCCCCN(CCOc2ccc(C(=O)c3c(-c4ccc(O)cc4)sc4cc(O)ccc34)cc2)C(C)(C)C)C(C)(C)C)cc1
 | 63 | 139 | 135 | CCN(CCCC(=O)N[C@H](C(=O)N1C[C@H](O)C[C@H]1C(=O)N[C@@H](C)c1ccc(-c2scnc2C)cc1)C(C)(C)C)CCOc1ccc(C(=O)c2c(-c3ccc(O)cc3)sc3cc(O)ccc23)cc1
 | 75 | 0.3 | 0.1 | Cc1ncsc1-c1ccc([C@H](C)NC(=O)[C@@H]2C[C@@H](O)CN2C(=O)[C@@H](NC(=O)CCCCCCCN(CCOc2ccc(C(=O)c3c(-c4ccc(O)cc4)sc4cc(O)ccc34)cc2)C2CCCC2)C(C)(C)C)cc1
 | 25 | 0.4 | 0.3 | CCN(CCCCCCCCCC(=O)N[C@H](C(=O)N1C[C@H](O)C[C@H]1C(=O)N[C@@H](C)c1ccc(-c2scnc2C)cc1)C(C)(C)C)CCOc1ccc(C(=O)c2c(-c3ccc(O)cc3)sc3cc(O)ccc23)cc1
 | 76 | 1.3 | 0.2 | Cc1ncsc1-c1ccc([C@H](C)NC(=O)[C@@H]2C[C@@H](O)CN2C(=O)[C@@H](NC(=O)CCCCCCCN(CCOc2ccc(C(=O)c3c(-c4ccc(O)cc4)sc4cc(O)ccc34)cc2)CC2CCC2)C(C)(C)C)cc1
 | 90 | 129 | 92 | CCN(CCCCC(=O)N[C@H](C(=O)N1C[C@H](O)C[C@H]1C(=O)N[C@@H](C)c1ccc(-c2scnc2C)cc1)C(C)(C)C)CCOc1ccc(C(=O)c2c(-c3ccc(O)cc3)sc3cc(O)ccc23)cc1
 | 79 | 71 | 62 | CCN(CCCCCCCC(=O)N[C@H](C(=O)N1C[C@H](O)C[C@H]1C(=O)NCc1ccc(-c2scnc2C)cc1)C(C)(C)C)CCOc1ccc(C(=O)c2c(-c3ccc(O)cc3)sc3cc(O)ccc23)cc1
